Test results: ChEMBL document CHEMBL4680229, “Design, synthesis and bioactivity study of N-salicyloyl tryptamine derivatives as multifunctional agents for the treatment of neuroinflammation” (Eur J Med Chem, 2020)
Activity calls are given as the source filed them. No cut-off for these calls is given here.

Legend:
Homo sapiens = organism: Homo sapiens; test: Selectivity index, ratio of IC50 for inhibition of human COX1 to IC50 for inhibition of human COX2
[1] = Cmax in Sprague-Dawley rat at 50 mg/kg, ip up to 24 hrs by LC-MS analysis; format: ADME, organism-based; parameters: route intraperitoneal, dose 50 mg/kg, time <=24; conditions: in vivo
How it was run: (§1)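 Male Sprague-Dawley rats, six per group, single 50 mg/kg intraperitoneal dose; parameters derived by non-compartmental analysis using the linear trapezoidal method; mean ± SD, n = 6.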

[2] = molecular target: T1, Prostaglandin G/H synthase 2 (Mus musculus) (UniProt Q05769); test: Inhibition of COX2 in LPS-induced mouse BV-2 cells assessed as reduction in PGE2 production after 24 hrs by ELISA; format: cell-based
T1 sequence (whole entry): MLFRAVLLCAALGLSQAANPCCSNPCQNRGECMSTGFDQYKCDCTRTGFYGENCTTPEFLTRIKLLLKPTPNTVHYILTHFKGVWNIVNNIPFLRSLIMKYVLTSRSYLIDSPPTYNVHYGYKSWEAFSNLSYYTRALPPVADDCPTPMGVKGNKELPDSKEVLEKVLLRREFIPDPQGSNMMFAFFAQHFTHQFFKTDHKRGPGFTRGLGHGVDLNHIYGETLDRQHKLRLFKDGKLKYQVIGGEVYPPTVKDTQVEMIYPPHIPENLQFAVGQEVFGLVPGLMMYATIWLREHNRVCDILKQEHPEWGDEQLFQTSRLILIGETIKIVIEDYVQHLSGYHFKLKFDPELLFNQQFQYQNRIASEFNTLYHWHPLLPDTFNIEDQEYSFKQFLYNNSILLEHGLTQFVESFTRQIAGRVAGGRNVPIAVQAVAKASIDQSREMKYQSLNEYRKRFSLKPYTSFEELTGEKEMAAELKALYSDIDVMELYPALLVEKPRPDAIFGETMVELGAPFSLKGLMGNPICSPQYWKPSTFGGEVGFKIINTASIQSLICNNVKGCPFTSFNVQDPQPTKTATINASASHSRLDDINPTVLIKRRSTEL
How it was run: (§2)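 BV2 cells at 5×10^5 cells/mL stimulated with LPS 1 μg/mL; compound at 10, 20 or 40 μM final for 24 h, DMSO in blanks. Supernatant TNF-α and IL-10 measured by sandwich ELISA and PGE2 by competitive ELISA, OD at 450 nm; at least three independent experiments.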

[3] = Toxicity in LPS-induced hippocampal neuroinflammatory Kunming mouse model assessed as behavioral changes at 50 mg/kg, ip administered bid for 6 days […]; format: organism-based; conditions: in vivo, 144 h, time 6 day
How it was run: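 Male Kunming mice (8 weeks, 20–25 g, n = 10/group) were anaesthetised with i.p. chloral hydrate, then given LPS (3 μL of 10 mg/mL) into the lateral ventricle at 0.5 μL/min; sham mice received 3 μL saline. Compound was then given i.p. at 50 mg/kg in saline with 1% methyl cellulose for six consecutive days. Behaviour and deaths were recorded, and hippocampal slices were Nissl-stained.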

[4] = molecular target: Prostaglandin G/H synthase 2 (Homo sapiens) (UniProt P35354); test: Inhibition of human COX2 assessed as reduction in PGF2alpha formation using arachidonic acid as substrate incubated for 10 mins by ELISA
[5] = molecular target: Prostaglandin G/H synthase 1 (Homo sapiens) (UniProt P23219); test: Inhibition of human COX1 assessed as reduction in PGF2alpha formation using arachidonic acid as substrate incubated for 10 mins by ELISA
[6] = Toxicity in Kunming mouse assessed as changes in kidney at 1000 mg/kg, po after 14 days; format: organism-based; conditions: in vivo, 336 h, time 14 day
How it was run: (§3)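 Mice, five male and five female, given a single oral dose of 1000 mg/kg and observed for behaviour for 14 days. Heart, liver, kidney and stomach then examined grossly and after H&E staining, compared with vehicle controls.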

C6 [7] = test: Antiinflammatory activity against LPS-induced rat C6 cells assessed as decrease in INOS protein expression at 40 uM after 24 hrs by Western blot analysis relative to control; format: functional; parameters: scale not given: the % may be the effect or the level left
How it was run: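 C6 cells; LPS 10 μg/mL plus compound at 10, 20 or 40 μM for 24 h. Lysates with RIPA/PMSF, 30 μg protein on 8% SDS-PAGE, iNOS immunoblot and densitometry; at least three independent experiments.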

[8] = Toxicity in Kunming mouse assessed as changes in stomach at 1000 mg/kg, po after 14 days; format: organism-based; conditions: in vivo, 336 h, time 14 day; how it was run: as §3
C6 [9] = test: Inhibition of LPS-induced NO production in rat C6 cells incubated for 24 hrs by Griess reagent based assay; format: functional, cell-based; conditions: C6, 24 h
How it was run: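 C6 cells at 5×10^5 cells/mL, LPS 10 μg/mL plus compound at 2.5–40 μM final for 24 h. Nitrite measured with Griess reagent at 540 nm against a NaNO2 standard; IC50 from three repeats.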

BV-2 [10] = test: Antiinflammatory activity against LPS-induced mouse BV-2 cells assessed as increase in IL-10 production at 40 uM after 24 hrs by ELISA; format: functional, cell-based; how it was run: as §2
[11] = Toxicity in Kunming mouse assessed as changes in liver at 1000 mg/kg, po after 14 days; format: organism-based; conditions: in vivo, 336 h, time 14 day; how it was run: as §3
[12] = Half life in Sprague-Dawley rat at 50 mg/kg, ip up to 24 hrs by LC-MS analysis; format: ADME, organism-based; conditions: in vivo; how it was run: as §1
BV-2 [13] = test: Antiinflammatory activity against LPS-induced mouse BV-2 cells assessed as decrease in ROS production at 10 to 40 uM after 6 hrs by DCFH-DA fluorescence probe based flow cytometric analysis; format: functional, cell-based; conditions: dose 10-40 µM
How it was run: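 BV2 cells with LPS 1 μg/mL and compound at 10, 20 or 40 μM for 6 h, then DCFH-DA 20 μM final for 30 min at 37 °C. Washed in cold PBS and read by flow cytometry, excitation 485 nm and emission 530 nm.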

BV-2 [14] = test: Cytotoxicity against mouse BV-2 cells assessed as reduction in cell viability after 24 hrs by MTT assay; format: cell-based; conditions: BV-2, 24 h
How it was run: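 C6 or BV2 cells seeded at 1–5×10^5 per well; after 12 h exposed to 0, 6.25, 12.5, 25, 50 or 100 μM (final, DMSO <0.4%) for 24 h. MTT added for 4 h, dissolved in DMSO, read at 570 nm. IC50 as mean of three independent experiments run in triplicate.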

[15] = Toxicity in po dose Kunming mouse after 14 days; format: organism-based; conditions: in vivo, time 14 day
How it was run: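 Acute toxicity followed OECD guidelines in ten mice (five male, five female). A single oral dose of 1000 mg/kg was given, with a vehicle control group. Behaviour was observed over 14 days. Mice were then sacrificed for gross and H&E histological examination of heart, liver, kidney and stomach.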

[16] = Toxicity in Kunming mouse assessed as behavioral changes at 1000 mg/kg, po up to 14 days; format: organism-based; conditions: in vivo, 336 h, time <=14 day; how it was run: as §3

Prostaglandin G/H synthase 2 (Homo sapiens), sequence (P35354 whole entry, looked up): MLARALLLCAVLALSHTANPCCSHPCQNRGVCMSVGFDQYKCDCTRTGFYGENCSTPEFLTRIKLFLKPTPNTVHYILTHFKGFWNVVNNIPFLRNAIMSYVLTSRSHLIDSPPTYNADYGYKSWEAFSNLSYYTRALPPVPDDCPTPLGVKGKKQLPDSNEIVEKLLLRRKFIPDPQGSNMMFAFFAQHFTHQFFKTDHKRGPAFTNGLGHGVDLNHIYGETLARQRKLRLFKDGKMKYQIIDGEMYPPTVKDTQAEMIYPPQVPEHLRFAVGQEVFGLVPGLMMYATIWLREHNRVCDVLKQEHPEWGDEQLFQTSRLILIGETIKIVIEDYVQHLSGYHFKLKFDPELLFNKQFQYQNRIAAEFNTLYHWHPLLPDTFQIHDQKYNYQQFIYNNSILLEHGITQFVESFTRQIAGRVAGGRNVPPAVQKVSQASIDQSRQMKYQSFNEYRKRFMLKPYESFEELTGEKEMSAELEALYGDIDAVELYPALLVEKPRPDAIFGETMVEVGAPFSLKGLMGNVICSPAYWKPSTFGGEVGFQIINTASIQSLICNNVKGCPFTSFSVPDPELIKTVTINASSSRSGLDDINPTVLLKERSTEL

Cc1ccc(C(=O)NCCc2c[nH]c3ccccc23)c(O)c1
Ratio IC50 (Homo sapiens): 3.95 | Cmax [1]: 2100 ng/mL | inhibition [2]: Dose-dependent effect | Activity [3]: Non-Toxic | IC50 [4]: 4.16 µM | IC50 [5]: 16.4 µM | Activity [6]: Non-Toxic | Activity (C6 [7]): 29% | Activity [8]: Non-Toxic | IC50 (C6 [9]): 7.48 µM | Activity (BV-2 [10]): Active | Activity [11]: Non-Toxic | half-life [12]: 13.9 h | Activity (BV-2 [13]): Active | IC50 (BV-2 [14]): > 100 µM | LD50 at 336 h [15]: > 1000 mg/kg | Activity [16]: Non-Toxic

O=C(NCCc1c[nH]c2ccc(O)cc12)c1ccccc1Nc1ccccc1
Ratio IC50 (Homo sapiens): 0.76 | Cmax [1]: 6080 ng/mL | inhibition [2]: Dose-dependent effect | Activity [3]: Non-Toxic | IC50 [4]: 0.5 µM | IC50 [5]: 0.38 µM | Activity [6]: Non-Toxic | Activity (C6 [7]): 95% | Activity [8]: Non-Toxic | IC50 (C6 [9]): 6.73 µM | Activity (BV-2 [10]): Active | Activity [11]: Non-Toxic | half-life [12]: 2.72 h | Activity (BV-2 [13]): Active | IC50 (BV-2 [14]): > 100 µM | LD50 at 336 h [15]: > 1000 mg/kg | Activity [16]: Non-Toxic
